In data set [1] the test system is HepG2. The data set is described as follows: Induction of apoptosis in human HepG2 cells assessed as increase in cleaved PARP level at 0.5 to 2 uM incubated for 12 hrs by Western blot analysis. It is filed as functional, cell-based. The note with it: dose 0.5-2 µM. A digest of the protocol:
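HepG2 cells exposed 12 h to graded concentrations. RIPA lysates with protease/phosphatase inhibitors, 40–80 µg protein by SDS-PAGE onto nitrocellulose, probed for PARP cleavage, chemiluminescent detection.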
In general terms: In western blotting, separated proteins are transferred to a membrane and probed.

Data set [2] concerns HepG2. The data set is described as follows: Antitumor activity against human HepG2 cells xenografted in BALB/c mouse assessed as induction of autophagy by measuring increase in Beclin1 level in tumor tissue at 10 to 20 mg/kg/day, ip administered for 15 days by western blot analysis. Format: functional, organism-based. The note with it: dose 10-20 mg/kg/day, time 15.0 day. A digest of the protocol:
(§1)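 HepG2 cells (5×10^6) injected subcutaneously into flanks of 4-week-old male Balb/c nude mice. At about 100 mm³, 15 mice were randomized to vehicle, 10 or 20 mg/kg i.p. once daily for 15 days. Tumors were then excised for immunostaining of paraffin sections (5 μm) or for western blot.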

Data set [3] relates to HepG2. The data set can be described thus: Induction of endoplasmic reticulum stress in human HepG2 cells assessed as increase in TRB3 expression at 2 uM measured after 1 to 4 hrs by Western blot analysis. The note with it: time 1-4 hrs. Format: functional, cell-based. A digest of the protocol: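 HepG2 exposed to 2.0 µM over a time course; Nur77, Bip, p-EIF2a, TRB3 and LC3 levels followed by Western blot of RIPA lysates.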

The subject of data set [4] is QGY-7703. The data set can be described thus: Antiproliferative activity against human QGY-7703 cells assessed as reduction in cell viability at 2 uM by MTT assay. It is filed as functional, cell-based. The note with it: time 12-48 hrs, TDE = time-dependent effect. A digest of the protocol: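 Cells treated with 2.0 µM over a time course; viability read by MTT. HepG2, SMMC-7721 kept in DMEM, QGY-7703 in RPMI 1640, with 10% FBS at 37 °C and 5% CO2.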

The subject of data set [5] is QGY-7703. The data set is described as follows: Upregulation of Nur77 expression in human QGY-7703 cells incubated for 6 hrs by Western blot analysis. Format: functional, cell-based. The note with it: dose 0.5-2 µM. A digest of the protocol:
(§2)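 HepG2, QGY-7703 and SMMC-7721 cells treated with the indicated concentrations for 6 h. HepG2 also given 2.0 µM over a time course. Lysis in RIPA with protease and phosphatase inhibitors; 40-80 µg protein by SDS-PAGE, nitrocellulose transfer. Membranes blocked with 5% milk, primary antibody overnight, HRP secondary, chemiluminescence. GAPDH as loading control.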

The nature of data set [6]: Toxicity in BALB/c mouse xenografted with human HepG2 cells assessed as effect on body weight at 10 to 20 mg/kg/day, ip administered for 15 days. Format: organism-based. The note with it: in vivo, 360 h, dose 10-20 mg/kg/day, time 15 day. A digest of the protocol: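 Male Balb/c mice, 4 weeks old, injected subcutaneously in the flank with 5×10^6 HepG2 cells. At about 100 mm³, 15 mice randomized into vehicle, 10 and 20 mg/kg groups. Dosed i.p. once daily for 15 days. Tumour size and body weight measured daily; mice euthanized at the end.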

For data set [7], the system named is QGY-7703. The data set can be described thus: Antiproliferative activity against human QGY-7703 cells assessed as reduction in cell viability incubated for 48 hrs by MTT assay. The note with it: QGY-7703, 48 h. It is filed as functional, cell-based. A digest of the protocol: (§3)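 MTT assay after 48 h exposure at six concentrations, range chosen by cytotoxicity. Inhibition = (ODcontrol − ODtest)/ODcontrol × 100%; IC50 is the concentration halving OD versus untreated cells. Means ± SD of three independent determinations. HepG2 and SMMC-7721 grown in DMEM, QGY-7703 and LO2 in RPMI 1640, with 10% FBS at 37 °C.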
A general note: Tetrazolium dyes change colour on reduction, which living cells bring about.

Data set [8] relates to HepG2. The data set can be described thus: Induction of autophagy in Nur77 knockout human HepG2 cells assessed as increase in GFP-LC3 puncta formation at 2 uM after 6 hrs by fluorescence microscopic method. It is filed as functional, cell-based. A digest of the protocol: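 HepG2, or HepG2 and shNur77 HepG2, transfected with GFP-LC3, then given vehicle or 2.0 µM for 6 h; GFP-LC3 puncta visualised by fluorescence microscopy alongside phase-contrast images.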

The subject of data set [9] is HepG2. The data set is described as follows: Upregulation of Nur77 expression in human HepG2 cells at 2 uM measured after 1 to 6 hrs by western blot analysis. It is filed as functional, cell-based. The note with it: time 1-6 hrs. A digest of the protocol: as §2
For data set [10], the system named is HepG2. The data set can be described thus: Antitumor activity against human HepG2 cells xenografted in BALB/c mouse assessed as sparser and vacuolated cells in tumor tissue at 10 to 20 mg/kg/day, ip for 15 days by hematoxylin and eosin staining based microscopic analysis. The note with it: dose 10-20 mg/kg/day, time 15.0 day. It is filed as functional, organism-based. A digest of the protocol: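 H&E staining of 4% paraformaldehyde-fixed, paraffin-embedded 5 μm tumor slices from the HepG2 flank xenograft (male Balb/c nude mice, 10 or 20 mg/kg i.p. daily for 15 days, versus vehicle). Examined by light microscopy at 200, 400 and 1000×.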
(In general: Xenograft models place foreign cells or tissue in a host animal.)

Data set [11] deals with HepG2. The data set can be described thus: Antitumor activity against human HepG2 cells xenografted in BALB/c mouse assessed as induction of ER stress by measuring increase in CHOP level in tumor tissue at 10 to 20 mg/kg/day, ip administered for 15 days by western blot analysis. The note with it: dose 10-20 mg/kg/day, time 15.0 day. Format: functional, organism-based. A digest of the protocol:
as §1

Data set [12] deals with HepG2. The data set can be described thus: Induction of apoptosis in human HepG2 cells assessed as cleaved PARP expression at 2 uM pretreated with autophagy inhibitor, 3-methyladenine for 2 hrs followed by incubation with compound for 12 hrs by Western blot analysis. It is filed as functional, cell-based. A digest of the protocol:
(§4)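 HepG2 cells grown to confluence were pretreated 2 h with 2 mM 3-MA (autophagy inhibitor) or 2 mM 4-PBA (ER stress inhibitor), then exposed to compound for 12 h. Proteins (40–80 µg, RIPA lysate) were resolved by SDS-PAGE and blotted for PARP, cleaved caspase-3/-9, Bcl-2 and Bax, with chemiluminescent detection.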

For data set [13], the system named is HepG2. The data set is described as follows: Induction of autophagy in Nur77 knockout human HepG2 cells assessed as increase in Beclin 1 expression at 2 uM measured after 6 to 12 hrs by Western blot analysis. It is filed as functional, cell-based. The note with it: time 6-12 hrs. A digest of the protocol: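 Scrambled-control and shNur77 HepG2 given DMSO or 2.0 µM for 6 or 12 h; immunoblotting of RIPA lysates for LC3, Beclin1 and Nur77 after SDS-PAGE and nitrocellulose transfer, chemiluminescent detection.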

For data set [14], the system named is HepG2. The data set can be described thus: Induction of autophagy in human HepG2 cells assessed as increase in Beclin 1 expression measured after 12 hrs by Western blot analysis. The note with it: dose 0.5-2 µM. Format: functional, cell-based. A digest of the protocol:
(§5)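 HepG2, QGY-7703 and SMMC-7721 treated with graded concentrations for 12 h. Lysed in RIPA with inhibitors; 40-80 µg protein separated by SDS-PAGE, blotted to nitrocellulose, blocked 1 h in 5% milk, primary antibodies overnight (LC3, Beclin1, Bip, CHOP, TRB3), HRP secondaries, chemiluminescence.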

Another data set deals with L02. The data set is described as follows: Cytotoxicity against human L02 cells assessed as reduction in cell viability incubated for 48 hrs by MTT assay. It is filed as cell-based. The note with it: L02, 48 h. A digest of the protocol: as §3
Data set [15] has as its target Nuclear receptor subfamily 4immunitygroup A member 1 (Homo sapiens, UniProt P22736). The data set can be described thus: Binding affinity to Nur77 ligand binding domain (unknown origin) assessed as dissociation constant by surface plasmon resonance analysis. A digest of the protocol:
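SPR with Nur77-LBD, analyte injected at a series of concentrations; KD (equilibrium dissociation constant) and association/dissociation kinetics derived from the sensorgrams.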

Data set [16] relates to QGY-7703. The data set can be described thus: Induction of autophagy in human QGY-7703 cells assessed as increase in LC3-II expression measured after 12 hrs by Western blot analysis. Format: functional, cell-based. The note with it: dose 0.5-2 µM. A digest of the protocol:
as §5

In data set [17] the test system is HepG2. The data set can be described thus: Induction of apoptosis in human HepG2 cells assessed as cleaved PARP expression at 2 uM pretreated with ER stress inhibitor, 4-PBA for 2 hrs followed by incubation with compound for 12 hrs by Western blot analysis. It is filed as functional, cell-based. A digest of the protocol:
as §4

The source made the active and inactive calls. The calls are words filed in the database; no cut-off is given here.

Nuclear receptor subfamily 4immunitygroup A member 1, sequence (P22736 whole entry, the tested form may be a part): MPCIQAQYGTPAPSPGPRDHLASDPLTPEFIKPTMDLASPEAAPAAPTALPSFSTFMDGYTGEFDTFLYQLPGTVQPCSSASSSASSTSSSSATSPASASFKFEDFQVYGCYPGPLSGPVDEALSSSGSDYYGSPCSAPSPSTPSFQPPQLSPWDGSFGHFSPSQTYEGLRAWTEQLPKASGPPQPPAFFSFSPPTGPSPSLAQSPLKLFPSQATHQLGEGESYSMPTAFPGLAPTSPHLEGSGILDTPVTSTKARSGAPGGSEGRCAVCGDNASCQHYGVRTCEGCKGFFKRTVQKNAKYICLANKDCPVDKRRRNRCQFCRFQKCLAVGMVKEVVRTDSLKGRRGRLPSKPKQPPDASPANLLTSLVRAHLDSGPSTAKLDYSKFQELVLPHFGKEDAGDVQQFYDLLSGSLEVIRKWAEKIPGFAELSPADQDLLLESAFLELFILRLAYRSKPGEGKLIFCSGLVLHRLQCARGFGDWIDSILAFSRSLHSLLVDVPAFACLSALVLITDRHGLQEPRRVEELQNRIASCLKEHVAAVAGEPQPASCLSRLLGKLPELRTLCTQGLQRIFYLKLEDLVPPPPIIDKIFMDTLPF

Usually IC50 stands for the concentration that inhibits the measured activity by half. The term Kd denotes a measure of binding affinity in units of concentration. For the compound `COc1cccc2c(Nc3ccc4[nH]c(C(=O)N/N=C/c5ccc(SC)cc5)cc4c3)cc(C)nc12`, the Activity result with HepG2 [1] is “Dose-dependent effect”; in the data set on QGY-7703 [4], “Tde”; with QGY-7703 [5], “Dose-dependent effect”; in data set [6] it was “Non-Toxic”; in the data set on HepG2 [14] it was “Dose-dependent effect”; in [15] (filed as modulator), “Dose-dependent effect”. For the same compound, in the data set with QGY-7703 [16], the Activity entry was “Dose-dependent effect”. Besides, the result in the data set with HepG2 [2], in the data set with HepG2 [3], in the data set with HepG2 [9], with HepG2 [10], in the data set on HepG2 [11] and with HepG2 [13] was Active. Further, the values for the IC50 in the data set on QGY-7703 [7] and in the data set on L02 were 890 nM and more than 20 µM, respectively. For the same compound, the outcome in the data set on HepG2 [8], in the data set on HepG2 [12] and in the data set on HepG2 [17] was inactive. In data set [15], the Kd came out at 3.58 µM.

Values taken from ChEMBL document CHEMBL4765399, “Design, synthesis, and biological evaluation of 5-((8-methoxy-2-methylquinolin-4-yl)amino)-1H-indole-2-carbohydrazide derivatives as novel Nur77 modulators” (Eur J Med Chem, 2020).
